About 200 (0.11%) of roughly 190,000 compounds were called active. Only a selection was taken, and actives are over-represented in it overall. A number with no mark means an inactive call.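 The calls were made as follows: active = inhibition above 80%; inactive = the rest.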
Molecular target: Broad substrate specificity ATP-binding cassette transporter ABCG2 (Homo sapiens) (UniProt Q9UNQ0)
Test: blockers of JC-1 export by ABCG2 – multiplex with ABCB1, IgMXP3 cells, flow cytometry, primary screen (AID 1325);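 also: 0% = DMSO and 100% = nicardipine control wells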
Conditions: JC-1 efflux, at 6.6 µM, stronger effect = higher value
Outline: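 test system = two drug-resistant human cell lines, ABCG2 and ABCB1 | amount = 3 million cells/mL final, two lines in 1:1 ratio | reagent = JC-1 transporter substrate | doses = one concentration, 6.6 µM final | incubation = 10 min at 25 °C | signal = flow cytometric JC-1 green MFI at 530 nm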

Broad substrate specificity ATP-binding cassette transporter ABCG2 (Homo sapiens), sequence (Q9UNQ0 whole entry, looked up): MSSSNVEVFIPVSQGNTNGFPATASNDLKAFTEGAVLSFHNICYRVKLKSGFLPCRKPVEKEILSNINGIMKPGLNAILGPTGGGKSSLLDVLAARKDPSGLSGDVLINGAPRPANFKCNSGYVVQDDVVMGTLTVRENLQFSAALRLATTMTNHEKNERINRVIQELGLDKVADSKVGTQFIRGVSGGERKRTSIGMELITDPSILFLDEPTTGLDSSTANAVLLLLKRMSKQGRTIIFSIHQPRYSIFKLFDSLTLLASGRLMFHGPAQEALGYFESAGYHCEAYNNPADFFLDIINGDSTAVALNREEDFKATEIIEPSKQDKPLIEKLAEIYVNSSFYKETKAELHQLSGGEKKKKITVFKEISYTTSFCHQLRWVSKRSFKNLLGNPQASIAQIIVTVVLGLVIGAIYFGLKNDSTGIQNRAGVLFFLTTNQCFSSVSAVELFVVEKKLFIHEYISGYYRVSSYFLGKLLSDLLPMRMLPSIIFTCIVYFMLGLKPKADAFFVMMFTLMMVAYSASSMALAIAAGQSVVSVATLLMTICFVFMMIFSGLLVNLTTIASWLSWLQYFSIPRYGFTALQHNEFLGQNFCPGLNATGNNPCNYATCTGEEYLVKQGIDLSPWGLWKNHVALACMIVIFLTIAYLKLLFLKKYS

| SMILES | inhibition |
| --- | --- |
| CC(C)n1c(-c2ccncc2)n[nH]c1=S | 0.69% |
| CC(CNc1ccc([N+](=O)[O-])c2cccnc12)Nc1c([N+](=O)[O-])cc(C(F)(F)F)cc1[N+](=O)[O-] (configuration not stated) | 23.1% |
| NS(=O)(=O)c1ccc(NC(=O)COC(=O)c2ccco2)cc1 | 10% |
| Cc1ccccc1N/C(SCc1ccc(Cl)cc1)=C(/C#N)C(N)=O | 9.99% |
| CC(C)(C)n1nc2c(c1NC(=O)c1cc3ccccc3o1)CSC2 | 0.23% |
| COc1ccc(-c2cn(-c3ccc(OC)cc3)c(=S)[nH]2)cc1 | 6.92% |
| COc1ccc(-n2c(C)cc(C(=O)COC(=O)c3cc(OC)c(OC)cc3NC(=O)c3cccs3)c2C)cc1 | 91.7% (active) |
| CN1C(=O)/C(=C/C=C2\SCCN2C)OC1=S | -0.91% |
| O=C(Nc1ccc(C(=O)O)cc1)/C(=C/c1ccc([N+](=O)[O-])cc1)NC(=O)c1ccccc1 | 2.36% |
| CN(C)c1nnnn1-c1ccc(Cl)cc1 | 1.39% |
| CC(=O)Nc1sc2c(c1C(c1cccc(F)c1)N1CCN(CCO)CC1)CCCC2 (configuration not stated) | -0.02% |
| Cc1c(Br)c([N+](=O)[O-])nn1CC(=O)N1CCN(Cc2ccccc2)CC1 | 2.55% |
| CCOC(=O)CNc1nc2ccccc2n2c(C)nnc12 | 4.58% |
| C=CCNC(=O)CC12CC3CC(C1)CC(CC(=O)NCC=C)(C3)C2 | 0.78% |
| CC1(C)CC(=O)C2=C(C1)Nc1cc(C(=O)c3ccccc3)ccc1NC2c1ccccn1 (configuration not stated) | 1.87% |
| CC(=O)N1CCc2cc(Br)cc(S(=O)(=O)CCC(=O)Nc3c(C)n(C)n(-c4ccccc4)c3=O)c21 | -0.95% |
| O=C(COC(=O)c1ccccc1)Nc1cccc(S(=O)(=O)N2CCOCC2)c1 | 8.84% |
| NNc1nc2c(Cl)cccc2s1 | -11.1% |
| O=C(NNC(=S)Nc1ccc(Br)cc1Cl)c1ccco1 | -9.07% |
| CCn1nc(C)c(/C=N/NC(=O)Cc2ccc(Cl)cc2)c1C | 9.46% |
| O=C(COc1ccc(S(=O)(=O)N2CCCCC2)cc1)NCc1ccccn1 | 1.47% |
| Cc1ccc(SCCC(=O)NC(C(C)C)C(C)C)cc1 | 29.5% |
| O=C(Cc1csc(Nc2nc(=S)[nH]c3ccccc23)n1)NCCCN1CCN(c2cccc(Cl)c2)CC1 | 3.5% |

| SMILES | inhibition |
| --- | --- |
| COc1ccc(C)cc1NC(=O)C(Sc1ccccc1)c1ccccc1 (configuration not stated) | 91.6% (active) |
| O=C(NNC1=NCCC1)c1cccc(S(=O)(=O)N2CCCCC2)c1 | -6.82% |
| CC(=O)NC1C(Oc2ccc(C=O)cc2)OC(COC(C)=O)C(OC(C)=O)C1OC(C)=O (configuration not stated) | 0.63% |
| Cc1ccc(N2C(=O)SC(N(CC(=O)O)c3ccc(C)cc3)C2=O)cc1 (configuration not stated) | 1.16% |
| CC(CNC(=O)c1ccc(N)cc1)NC(=O)c1ccc(N)cc1 (configuration not stated) | -4.01% |
| COc1cccc(OC)c1C(=O)Nc1ccc(Cc2ccncc2)cc1 | 1.46% |
| COc1ccc(C)cc1NC(=O)Nc1ccccc1SC | 13.2% |
| C[N+]1(CC(O)COc2ccccc2)CCN(C(=O)c2ccc([N+](=O)[O-])cc2)CC1 (configuration not stated) | 4.9% |
| O=C1NC(c2ccc(-c3ccccc3[N+](=O)[O-])o2)C(C(=O)c2ccc(Cl)cc2)C(O)(C(F)(F)F)N1 (configuration not stated) | 14.6% |
| COCCCNC(=O)CNC(=S)N(Cc1cc(OC)c(OC)c(OC)c1)C1CCCC1 | -0.12% |
| Cc1cc(NC(=O)CSc2nc3cc(Cl)ccc3c(=O)n2Cc2ccco2)no1 | 5.22% |
| CCC1CCCCN1C(=S)Nc1ccc(SC(F)F)cc1 (configuration not stated) | 0% |
| Cc1ccc2sc(NNC(=O)c3ccc4c(c3)OCCO4)nc2c1C | 0% |
| COc1ccccc1NC(=S)N1CCC(NC(=O)C23CC4CC(CC(C4)C2)C3)CC1 | -0.01% |
| CC1(C)CC(=O)c2c(n(S(=O)(=O)c3ccccc3)c3ccc(NS(=O)(=O)c4ccccc4)cc23)C1 | -0.92% |
| COC(=O)Cc1csc(/N=C/c2c(O)n(-c3cccc(C(F)(F)F)c3)c(=O)c3ccccc23)n1 | -1.85% |
| CC(Sc1nc2cc(Cl)ccc2s1)C(=O)Nc1ccc2c(c1)OCO2 (configuration not stated) | 0% |
| O=S(=O)(Nc1ccccn1)c1cccc(S(=O)(=O)c2ccc(Cl)cc2)c1 | -0.57% |
| COc1ccccc1NC(=O)/C=C/C(=O)O | 3.21% |
| COCCCNC(=O)/C=C/c1ccc(OCc2c(F)cccc2Cl)cc1 | 3.58% |
| COc1ccc(Cl)cc1N(CC(=O)N/N=C/c1ccc(OCC(N)=O)cc1)S(C)(=O)=O | 8.83% |
| CNC(=O)c1ccsc1NC(=O)c1ccc(S(=O)(=O)N2CCc3ccccc32)cc1 | 0.15% |
| CCc1nnc(NC(=O)Cc2cccs2)s1 | -0.23% |

| SMILES | inhibition |
| --- | --- |
| CN(C)c1ccc(C=C2C(=O)OC3(CCCC3)OC2=O)cc1 | 0.11% |
| O=C(Nc1ccc(Br)c2cccnc12)c1ccc(Cn2cc([N+](=O)[O-])cn2)o1 | 1.01% |
| Cn1c(=O)c2c(nc(N/N=C/c3cccs3)n2Cc2ccc(Br)cc2)n(C)c1=O | 8.74% |
| CCN(C(=O)CSc1nnc2ccccn12)C1CCS(=O)(=O)C1 (configuration not stated) | 6.4% |
| CCN1CCN(C(=O)CN(C)S(=O)(=O)c2ccc3ccccc3c2)CC1 | 0.1% |
| COc1ccc(OCCNS(=O)(=O)Cc2ccccc2)cc1 | 2.18% |
| CN1CCCN(C(=O)C2CCCCC2)CC1 | 3.74% |
| COc1ccc(-n2c(C)cc(C(=O)CSc3nnc(-c4cccs4)o3)c2C)cc1 | 4.95% |
| Cc1cc(C(=O)COC(=O)c2cccs2)c(C)n1-c1c(C)n(C)n(-c2ccccc2)c1=O | 1.17% |
| O=C(Cc1ccc(F)cc1)N/N=C/c1ccc2c(c1)OCO2 | 10.1% |
| O=C(Nc1ccccc1C(=O)O)c1cc(S(=O)(=O)N2CCCCC2)cs1 | -0.42% |
| NC(=O)CCC(NS(=O)(=O)c1ccc(Cl)cc1)C(=O)NCc1ccccc1Cl (configuration not stated) | 4.92% |
| COc1cccc2cc(/C(C)=N/NC(=O)c3ccco3)oc12 | 6.63% |
| Cc1ccc(S(=O)(=O)NCCc2nnc3ccc(SCc4cccnc4)nn23)cc1 | 0.68% |
| CCOC(=O)c1c(NC(=O)c2ccc(Br)o2)sc2c1CCCC2 | 14.6% |
| Cc1ccc(C)c(NS(=O)(=O)c2ccc(OCC(=O)NCc3cccnc3)cc2)c1 | 0.12% |
| COc1ccc(C)cc1NC(=S)Nc1ccccc1SC | 0.21% |
| CCc1ccc(NC(=O)c2ccc(Cn3cc([N+](=O)[O-])cn3)cc2)cc1 | 1.22% |
| O=C(NC1CCN(Cc2ccccc2)CC1)c1cc(Br)c(Br)[nH]1 | 4.52% |
| COc1ccc(C(=O)COC(=O)c2nn(C)c(=O)c3ccccc23)c(OC)c1 | 8.17% |
| Cc1ncc([N+](=O)[O-])n1CCOC(=O)c1ccc(Br)cc1 | 9.29% |
| Cc1ccc(C(=O)COC(=O)c2cccc(N3C(=O)c4c(C)nc5ccccc5c4C3=O)c2)cc1C | 15.3% |
| CC(C)(C)C(=O)CN1C2=NCCN2c2ccccc21 | 2.76% |

| SMILES | inhibition |
| --- | --- |
| O=C(N/C(=C\c1ccc(F)cc1)C(=O)N1CCCCCC1)c1ccccc1 | 0.94% |
| CCN=c1sc(C(=O)Nc2ccccc2)c(C)n1CC | 3.73% |
| Cc1ccc(OCc2nnc(SC3CCc4ccccc4C3=O)n2C)cc1 (configuration not stated) | 1.34% |
| CCOC(=O)c1sc(/N=C/C2=C(O)CC(C)(C)CC2=O)c(C(=O)OCC)c1C | 3.82% |
| CCc1nnc(NC(=O)c2cccc(S(=O)(=O)N(C)c3ccc(OC)cc3)c2)s1 | 3.19% |
| S=c1[nH]nc(NCCc2ccccc2)s1 | 0.35% |
| CCOCC(=O)Nc1sc2c(c1C(=O)OCC)CCCC2 | 104% (active) |
| O=C(N/N=C/c1cc([N+](=O)[O-])ccc1O)/C(=C\c1cccs1)NC(=O)c1ccccc1 | -3.14% |
| COc1ccc(CC(=O)NCc2nnc(SCC(=O)Nc3nccs3)n2C)cc1 | 0.7% |
| N#C/C(=C/c1ccc(N2CCOCC2)o1)C(=O)N1CCOCC1 | 7.86% |
| Cc1ccc2c(CC(=O)NCc3cccs3)coc2c1 | 9.43% |
| O=C(Cc1c[nH]c2ccccc12)N/N=C/c1cccc(F)c1 | 88.7% (active) |
| Nn1c(SCC(=O)Nc2nccs2)nncc1=O | 0.11% |
| COc1ccc(CNC(=O)CN(Cc2ccc(Cl)cc2)S(C)(=O)=O)cc1 | 3.97% |
| CCN(C(=O)Cc1nc(N)n[nH]1)C1(C(=O)Nc2ccccc2)CCCCC1 | 2.7% |
| CCNS(=O)(=O)c1ccc(NC(=O)c2cncc(Br)c2)cc1 | 19.8% |
| C/C(=N/O)c1ccc(N2C(=O)C3C4C=CC(C3C2=O)C2C3C(=O)N(c5ccc(/C(C)=N/O)cc5)C(=O)C3C42)cc1 (configuration not stated) | -1.72% |
| CCOC(=O)c1sc(=NC(=O)/C=C/c2cccs2)n(C)c1C | 2.28% |
| C=CCNC(=O)/C=C/c1ccc(C(C)C)cc1 | 3.56% |
| CSc1ccc(CN2C(=O)NC3(CCCCCC3)C2=O)cc1 | -1.59% |
| CCSc1sc(CC)cc1C=O | 3.95% |
| O=C(NC1CC1)C1CCCN(C(=O)NC2CCCCC2)C1 (configuration not stated) | 6.29% |
| O=C(O/N=C(/c1ccccc1)c1ccncc1)c1ccccc1[N+](=O)[O-] | 4.1% |

— PubChem BioAssay AID1325 (NMMLSC, 2008)
